Published values collected from several papers.
Each line is one published result; the experiments were not run side by side.
Target: Mitogen-activated protein kinase kinase kinase 14 (MAP3K14, Homo sapiens, UniProt Q99558)

CC(C)(C)c1cc(C=C(C#N)C#N)cc(Br)c1O — remaining activity (enzyme activity, inhibitor; 0.5 µM): 97.3%
COc1ncccc1-c1cnn2ccc(N3CCN(C(=O)OC(C)C)CC3)nc12 — remaining binding (binding, competition with immobilised ligand; 1 µM): 100%
Cn1cc(-c2cc(F)cc(N3CCn4c(cc5c4CCCC5)C3=O)c2CO)cc(Nc2ccc(N3CCN(C4COC4)CC3)cn2)c1=O — inhibition (enzyme activity, inhibitor; 0.1 µM): 6%
N#CC1(c2ccccn2)CCN(Cc2cc(C(=O)O)c(=O)n3ccccc23)CC1 — remaining binding (cell-free assay, competition with immobilised ligand; 1 µM): 73%
Nc1ncc(-c2nc(N3CCOCC3)nc(N3CCOCC3)n2)c(C(F)F)n1 — remaining binding (binding, competition with immobilised ligand; 10 µM): 70%
Cn1cncc1[C@](O)(COc1ccc(C#N)cc1-c1ccc(OC(F)(F)F)cc1)c1ccc(C#N)cc1 — remaining binding (cell-free assay, competition with immobilised ligand; 1 µM): 88%
Cn1cc(-c2cccc(N3CCc4c(sc5c4CC(C)(C)C5)C3=O)c2CO)cc(Nc2ccncn2)c1=O — inhibition (enzyme activity, inhibitor; 1 µM): -3%
O=c1[nH]c2ccccc2n1C1CCN(Cc2ccc(-c3[nH]c4cc5ncnc5cc4nc3-c3ccccc3)cc2)CC1 — remaining signal (cell-free assay; 0.5 µM): 96.8%
